Assay results published in publication PMC2813939 (Neuropsychopharmacology : official publication of the …, 2009).
Where “and” joins values, the source holds several entries; their conditions need not be identical. Equal entries are not always repeated. Where two headings read alike, the source gives them in different places. Each block holds one compound with its values, some of them ahead of it.

Legend:
[1] = cited from earlier work
[2] = biological target: T1, human D2 receptor (short isoform, D2S) (Homo sapiens, UniProt P14416); assay type: binding
T1 sequence (P14416 1-414 isoform P14416-2): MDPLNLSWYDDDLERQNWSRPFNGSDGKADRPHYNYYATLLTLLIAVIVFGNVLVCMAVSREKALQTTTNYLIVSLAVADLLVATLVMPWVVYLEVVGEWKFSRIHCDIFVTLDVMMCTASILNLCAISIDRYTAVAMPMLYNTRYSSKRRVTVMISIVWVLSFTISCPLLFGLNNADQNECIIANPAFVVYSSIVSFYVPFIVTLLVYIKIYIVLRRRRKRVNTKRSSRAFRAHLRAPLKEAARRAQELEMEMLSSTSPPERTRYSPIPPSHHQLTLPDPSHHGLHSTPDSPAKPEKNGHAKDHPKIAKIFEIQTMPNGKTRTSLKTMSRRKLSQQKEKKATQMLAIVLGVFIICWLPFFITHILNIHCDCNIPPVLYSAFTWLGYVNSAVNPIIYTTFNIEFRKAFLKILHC

[3] = biological target: T1, human D2 receptor (short isoform, D2S); test: cell-based; assay type: binding
[4] = system: GRK2; test: Western blot of tetracycline-induced GRK2 expression in triple-transfected cells; assay type: cell-based, bovine; conditions: tetracycline 1 μg/ml 24 h; triple-transfected cells vs untreated cells; n=3
In short: (§1)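 T-REx-293 cells stably triple-transfected with D2S receptor, tetracycline-inducible GRK2 and arrestin3; tetracycline 1 μg/ml (final) or vehicle 24 h at 36 °C. Lysed in 1% dodecyl maltopyranoside/PBS with protease inhibitors and N-ethylmaleimide; 20 μg protein run on 7.5% SDS-PAGE, PVDF. Rabbit polyclonal primaries 1 h RT (anti-GRK2 1:1000; anti-arrestin3 1:500), HRP anti-rabbit 1:15,000; ECL-Plus imaging and quantitation; % increase versus untreated cells.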

[5] = system: arrestin3; assay type: cell-based, rat; conditions: tetracycline 1 μg/ml 24 h; triple-transfected cells vs untreated cells; n=2
In short: as §1

[6] = biological target: T1, human D2 receptor (short isoform, D2S); assay type: binding; remark: listed apart in the source
[7] = internalized (Q+/MTSET+) vs surface (Q-/MTSET-)
[8] = read-out: Internalized D2 receptor (Q+/MTSET+) KI(i)
[9] = read-out: Surface D2 receptor (Q-/MTSET-) KI(s)

SMILES: CC[11CH2]N1CCc2cccc3c2C1Cc1ccc(O)c(O)c1-3 (single isomer, unassigned; (-)) [NPA, (-)-N-[11C]propyl-norapomorphine]
Lipophilicity (Log P) ([1]; ref Wilson et al, 2005): 2.5 ^d†

SMILES: CN1CN(c2ccccc2)C2(CCN(CCCC(=O)c3ccc(F)cc3)CC2)C1=O [NMSP, N-methylspiperone]
Lipophilicity (Log P) ([1]; ref Laruelle, 2000): 3.3 ^a†

SMILES: CN(C)[C@@H]1C(O)=C(C(N)=O)C(=O)[C@@]2(O)C(O)=C3C(=O)c4c(O)cccc4[C@@](C)(O)[C@H]3C[C@@H]12 [Tetracycline]
increase in GRK2 expression [4]: 190 ± 24% | increase in arrestin3 expression [5]: 538 ± 75%

SMILES: CCN1CCC[C@H]1CNC(=O)c1cc(I)cc(OC)c1OC [Epidepride]
Lipophilicity (Log kw) ([1]; ref Kessler et al, 1991): 2.1 ^c‡ | Affinity shift Ki(i)/Ki(s) [3]: 2.4

SMILES: CCN1CCC[C@H]1CNC(=O)c1c(O)c(Cl)cc(Cl)c1OC [Raclopride]
increase in the Ki at internalized receptors (decrease in affinity) [3]: about 2 fold

SMILES: CCCN1CCOC2c3cc(O)ccc3CCC21 (single isomer, unassigned; (+)) [PHNO, (+)-4-propyl-3,4,4a,5,6,10b-hexahydro-2H-naphtho[1,2-b][1,4]oxazin-9-ol]
Lipophilicity (Log P) ([1]; ref Wilson et al, 2005): 2.1 ^d†

Second part, led by results:

[3H]NMSP binding remaining, % of the total binding [2]: 10%
SMILES: C[N+](C)(C)CCSS(C)(=O)=O.[Br-] [MTSET, [2-(trimethylammonium)ethyl] methanethiosulfonate bromide]

Affinity shift Ki(i)/Ki(s) [3, 7]: 3.0 | Ki [3, 8]: 0.09 ± 0.02 nM | Ki [3, 9]: 0.03 ± 0.01 nM
SMILES: CCN1CCC[C@H]1CNC(=O)c1cc(Br)cc(OC)c1OC [FLB 457]
Lipophilicity (Log kw) ([1]; ref Loc'h et al, 1996): 1.9 ^b‡

fraction of D2 receptors on the surface [3]: 80.9% | fraction of D2 receptors on the surface (high affinity) [3]: 85.8% and 43.1% | fraction of D2 receptors with high affinity [6]: 90% and 55% and 89.9%
SMILES: CCN1CCCC1CNC(=O)c1cc(S(N)(=O)=O)ccc1OC (stereo not drawn) [Sulpiride]

Ki [3, 8]: 0.23 ± 0.11 nM | Ki [3, 9]: 0.19 ± 0.05 nM
SMILES: CCN1CCC[C@H]1CNC(=O)c1c(OC)ccc(I)c1O [IBZM]

Ki ([3]; Internalized D2 receptor (Q+/MTSET+) KI(i)): 0.92 ± 0.31 nM | Ki ([3]; Surface D2 receptor (Q-/MTSET-) KI(s)): 0.32 ± 0.06 nM | Affinity shift Ki(i)/Ki(s) [3, 7]: 2.9
SMILES: C=CCN1CCC[C@H]1CNC(=O)c1cc(CCCF)cc(OC)c1OC [Fallypride]
Lipophilicity (Log P) ([1]; ref Laruelle, 2000): 2.4 ^a†

Affinity shift Ki(i)/Ki(s) [3, 7]: 1.2
SMILES: CCN1CCC[C@H]1CNC(=O)c1c(OC)ccc([123I])c1O [IBZM]
Lipophilicity (Log P) ([1]; ref Laruelle, 2000): 2.8 ^a†
